According to ChEMBL document CHEMBL2384929, “Synthesis and biological evaluation of fluoro analogues of antimitotic phenstatin” (Bioorg Med Chem, 2013):

What was measured:
[1] = organism: Ovis aries; test: Inhibition of sheep brain tubulin assembly at 100 uM by DAPI staining-based fluorescence assay
Procedure, shortened: (§1)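 Tubulin from sheep brain, purified by two assembly–disassembly cycles, at about 2–3 mg/mL in 0.1 M MES, 0.5 mM MgCl2, 1 mM EGTA, 1 mM GTP, pH 6.6. Assembly followed by DAPI fluorescence at 37 °C. Single-point inhibition tested at 100 µM. IC50 is the concentration halving the assembly rate relative to no compound, mean of two experiments, with reference inhibitors run the same day.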

[2] = Inhibition of sheep brain tubulin assembly by DAPI staining-based fluorescence assay; design: species or system Ovis aries; procedure, shortened: as §1
[3] = test system: KM12; test: Cytotoxicity against human KM12 cells assessed as growth inhibition at 10 uM after 48 hrs by SRB assay; type: functional; conditions: KM12, 48 h, read-out: GI
Procedure, shortened: (§2)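 Single-dose NCI 60-cell screen at 10 µM with 48 h exposure and sulforhodamine B read-out. Values are percentage growth per cell line. A summary ratio counts cell lines with 0–50% growth over all cell lines tested.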

[4] = test system: HCT-15; test: Cytotoxicity against human HCT15 cells assessed as growth inhibition at 10 uM after 48 hrs by SRB assay; type: functional; conditions: HCT-15, 48 h, read-out: GI; procedure, shortened: as §2
[5] = test system: SW-620; test: Cytotoxicity against human SW620 cells assessed as growth inhibition at 10 uM after 48 hrs by SRB assay; type: functional; conditions: SW-620, 48 h, read-out: GI; procedure, shortened: as §2
[6] = test system: SR; test: Cytotoxicity against human SR cells assessed as growth inhibition at 10 uM after 48 hrs by SRB assay; type: functional; conditions: read-out: GI; procedure, shortened: as §2
[7] = test system: M14; test: Cytotoxicity against human M14 cells assessed as growth inhibition at 10 uM after 48 hrs by SRB assay; type: functional; conditions: M14, 48 h, read-out: GI; procedure, shortened: as §2
[8] = test system: K562; test: Cytotoxicity against human K562 cells assessed as growth inhibition at 10 uM after 48 hrs by SRB assay; type: functional; conditions: K562, 48 h, read-out: GI; procedure, shortened: as §2
[9] = test system: HCC 2998; test: Cytotoxicity against human HCC2998 cells assessed as growth inhibition at 10 uM after 48 hrs by SRB assay; type: functional; conditions: HCC 2998, 48 h, read-out: GI; procedure, shortened: as §2
[10] = test system: MDA-MB-435; test: Cytotoxicity against human MDA-MB-435 cells assessed as growth inhibition at 10 uM after 48 hrs by SRB assay; type: functional; conditions: MDA-MB-435, 48 h, read-out: GI; procedure, shortened: as §2
[11] = test system: HL-60(TB); test: Cytotoxicity against human HL-60(TB) cells assessed as growth inhibition at 10 uM after 48 hrs by SRB assay; type: functional; conditions: HL-60, 48 h, read-out: GI
Procedure, shortened: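 Single high dose of 10 µM in the NCI 60-cell disease-oriented human tumour panel, with 48 h exposure and sulforhodamine B read-out of percentage growth.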

[12] = test system: NCI-H522; test: Cytotoxicity against human NCI-H522 cells assessed as growth inhibition at 10 uM after 48 hrs by SRB assay; type: functional; conditions: NCI-H522, 48 h, read-out: GI; procedure, shortened: as §2
[13] = test system: MDA-MB-468; test: Cytotoxicity against human MDA-MB-468 cells assessed as growth inhibition at 10 uM after 48 hrs by SRB assay; type: functional; conditions: MDA-MB-468, 48 h, read-out: GI; procedure, shortened: as §2
[14] = test system: MCF7; test: Cytotoxicity against human MCF7 cells assessed as growth inhibition at 10 uM after 48 hrs by SRB assay; type: functional; conditions: MCF7, 48 h, read-out: GI; procedure, shortened: as §2
[15] = test system: SF-268; test: Cytotoxicity against human SF268 cells assessed as growth inhibition after 48 hrs by SRB assay; type: functional; conditions: SF-268, 48 h
Procedure, shortened: (§3)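 Run in the NCI 60 human tumour cell line panel. Cells exposed for 48 h, growth read by sulforhodamine B. Compounds were first screened at a single 10 µM dose, and those meeting preset threshold inhibition criteria went on to the 5-dose screen. GI50 is the molar concentration giving 50% growth inhibition.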

[16] = test system: SW-620; test: Cytotoxicity against human SW620 cells assessed as growth inhibition after 48 hrs by SRB assay; type: functional; conditions: SW-620, 48 h; procedure, shortened: as §3
[17] = test system: SR; test: Cytotoxicity against human SR cells assessed as growth inhibition after 48 hrs by SRB assay; type: functional; procedure, shortened: as §3
[18] = test system: SK-OV-3; test: Cytotoxicity against human SKOV3 cells assessed as growth inhibition after 48 hrs by SRB assay; type: functional; conditions: SK-OV-3, 48 h; procedure, shortened: as §3
[19] = test system: M14; test: Cytotoxicity against human M14 cells assessed as growth inhibition after 48 hrs by SRB assay; type: functional; conditions: M14, 48 h; procedure, shortened: as §3
[20] = test system: Hs-578T; test: Cytotoxicity against human Hs578T cells assessed as growth inhibition after 48 hrs by SRB assay; type: functional; procedure, shortened: as §3
[21] = test system: NCI/ADR-RES; test: Cytotoxicity against human NCI/ADR-RES cells assessed as growth inhibition after 48 hrs by SRB assay; type: functional; procedure, shortened: as §3
[22] = test system: HL-60(TB); test: Cytotoxicity against human HL-60(TB) cells assessed as growth inhibition after 48 hrs by SRB assay; type: functional; conditions: HL-60, 48 h
Procedure, shortened: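 NCI 60-human-cancer-cell-line screen; only compounds meeting predetermined threshold inhibition criteria in the single-dose test went on to the 5-dose screen. Cells exposed for 48 h and growth read by sulforhodamine B assay. GI50 is the molar concentration giving 50% growth inhibition of tumour cells.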

[23] = test system: RXF 393; test: Cytotoxicity against human RXF393 cells assessed as growth inhibition after 48 hrs by SRB assay; type: functional; conditions: RXF 393, 48 h; procedure, shortened: as §3
[24] = test system: DU-145; test: Cytotoxicity against human DU145 cells assessed as growth inhibition after 48 hrs by SRB assay; type: functional; conditions: DU-145, 48 h; procedure, shortened: as §3
[25] = test system: SN12C; test: Cytotoxicity against human SN12C cells assessed as growth inhibition after 48 hrs by SRB assay; type: functional; procedure, shortened: as §3
[26] = test system: ACHN; test: Cytotoxicity against human ACHN cells assessed as growth inhibition after 48 hrs by SRB assay; type: functional; procedure, shortened: as §3
[27] = test system: SNB-19; test: Cytotoxicity against human SNB19 cells assessed as growth inhibition after 48 hrs by SRB assay; type: functional; conditions: SNB-19, 48 h; procedure, shortened: as §3
[28] = test system: OVCAR-3; test: Cytotoxicity against human OVCAR3 cells assessed as growth inhibition after 48 hrs by SRB assay; type: functional; conditions: OVCAR-3, 48 h; procedure, shortened: as §3
[29] = test system: BT-549; test: Cytotoxicity against human BT549 cells assessed as growth inhibition after 48 hrs by SRB assay; type: functional; conditions: BT-549, 48 h; procedure, shortened: as §3
[30] = test system: NCI-H23; test: Cytotoxicity against human NCI-H23 cells assessed as growth inhibition after 48 hrs by SRB assay; type: functional; conditions: NCI-H23, 48 h; procedure, shortened: as §3
[31] = test system: HCT-15; test: Cytotoxicity against human HCT15 cells assessed as growth inhibition after 48 hrs by SRB assay; type: functional; conditions: HCT-15, 48 h; procedure, shortened: as §3
[32] = test system: MDA-MB-231; test: Cytotoxicity against human MDA-MB-231 cells assessed as growth inhibition after 48 hrs by SRB assay; type: functional; conditions: MDA-MB-231, 48 h; procedure, shortened: as §3
[33] = test system: SF-539; test: Cytotoxicity against human SF539 cells assessed as growth inhibition after 48 hrs by SRB assay; type: functional; conditions: SF-539, 48 h; procedure, shortened: as §3
[34] = test system: CCRF-CEM; test: Cytotoxicity against human CCRF-CEM cells assessed as growth inhibition after 48 hrs by SRB assay; type: functional; procedure, shortened: as §3
[35] = test system: K562; test: Cytotoxicity against human K562 cells assessed as growth inhibition after 48 hrs by SRB assay; type: functional; conditions: K562, 48 h; procedure, shortened: as §3
[36] = test system: NCI-H522; test: Cytotoxicity against human NCI-H522 cells assessed as growth inhibition after 48 hrs by SRB assay; type: functional; conditions: NCI-H522, 48 h; procedure, shortened: as §3
[37] = test system: SNB-75; test: Cytotoxicity against human SNB75 cells assessed as growth inhibition after 48 hrs by SRB assay; type: functional; conditions: SNB-75, 48 h; procedure, shortened: as §3
[38] = test system: Malme-3M; test: Cytotoxicity against human MALME-3M cells assessed as growth inhibition after 48 hrs by SRB assay; type: functional; procedure, shortened: as §3
[39] = test system: PC-3; test: Cytotoxicity against human PC3 cells assessed as growth inhibition after 48 hrs by SRB assay; type: functional; conditions: PC-3, 48 h; procedure, shortened: as §3
[40] = test system: NCI-H460; test: Cytotoxicity against human NCI-H460 cells assessed as growth inhibition after 48 hrs by SRB assay; type: functional; conditions: NCI-H460, 48 h; procedure, shortened: as §3
[41] = test system: KM12; test: Cytotoxicity against human KM12 cells assessed as growth inhibition after 48 hrs by SRB assay; type: functional; conditions: KM12, 48 h; procedure, shortened: as §3
[42] = test system: MDA-MB-435; test: Cytotoxicity against human MDA-MB-435 cells assessed as growth inhibition after 48 hrs by SRB assay; type: functional; conditions: MDA-MB-435, 48 h; procedure, shortened: as §3

SMILES	inhibition [1] [%]	IC50 [2] [µM]	GI50 [15] [µM]	GI50 [16] [nM]	GI50 [17] [nM]	GI50 [18] [nM]	GI50 [19] [nM]	GI50 [20] [nM]	GI50 [21] [nM]	GI50 [22] [nM]	GI50 [23] [nM]	GI50 [24] [nM]	GI50 [25] [nM]	GI50 [26] [µM]	GI50 [27] [µM]	GI50 [28] [nM]	GI50 [29] [µM]	GI50 [30] [nM]	GI50 [31] [nM]	GI50 [32] [nM]	also measured
COc1cc([C@@H]2c3cc4c(cc3C[C@H]3COC(=O)[C@@H]32)OCO4)cc(OC)c1OC [DESOXYPODOPHYLLOTOXIN]	100	1.76																			
COc1ccc(C(=O)c2ccc(OC)c(N)c2OC)cc1F	45																				inhibition of growth at 10 µM [3]: 59%; inhibition of growth at 10 µM [4]: 53%; inhibition of growth at 10 µM [5]: 77%; inhibition of growth at 10 µM [6]: 61%; inhibition of growth at 10 µM [7]: 43%; inhibition of growth at 10 µM [8]: 71%; inhibition of growth at 10 µM [9]: 72%; inhibition of growth at 10 µM [10]: 100%; inhibition of growth at 10 µM [11]: 49%; inhibition of growth at 10 µM [12]: 45%; inhibition of growth at 10 µM [13]: 81%; inhibition of growth at 10 µM [14]: 52%
C=C(c1cc(OC)c(OC)c(OC)c1)c1cc(OC)c(F)cc1OC	44		2.67	587	455	1050	547	2190	375	273	2160	2440	498	6.54	3.3	521	4.12	2200	666	945	GI50 [33]: 2160 nM; GI50 [34]: 1100 nM; GI50 [35]: 340 nM; GI50 [36]: 601 nM; GI50 [37]: 920 nM; GI50 [38]: > 10 µM; GI50 [39]: 2240 nM; GI50 [40]: 1220 nM; GI50 [41]: 568 nM; GI50 [42]: 260 nM
COc1ccc(C(=O)c2cc(F)c(F)c(OC)c2F)cc1O	88	28.2	3.85	703	969	2440	804	1600	789	2020	2470	2080	5160	6.84	4.39	1500	3.13	3750	1760	2090	GI50 [33]: 2470 nM; GI50 [34]: 3310 nM; GI50 [35]: 186 nM; GI50 [36]: 1340 nM; GI50 [37]: 1740 nM; GI50 [38]: 9.53 µM; GI50 [39]: 3720 nM; GI50 [40]: 2230 nM; GI50 [41]: 1030 nM; GI50 [42]: 285 nM
